Data on five compounds can be found in PMC3042036 (Pharmacological research : the official journal of the …, 2010).

A short description of series [1]: Plasma and brain compound concentrations after i.p. administration to mice. It counts as in vivo, mice (B6C3F1). The settings on record: for Brain drug level / Plasma drug level / B/P (Brain-to-Plasma ratio): mice; for B/P (Brain-to-Plasma ratio): total drug; for concentration at 2 h / Kp at 2 h: 5 mg/kg. The method in brief: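 Male B6C3F1 mice are dosed i.p. with test compound in DMSO. Brains are sonicated in 10 mM ammonium acetate, pH 5.7 (1:2 w/v). Plasma comes from blood collected with EDTA and spun 10 min at 4500g, 4°C. Each 50 μl aliquot is precipitated with 0.2 ml acetonitrile and spun at 15,000g. Supernatants are quantified by LC-MS/MS.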

Series [2] concerns the target T1, Pgp (human MDR1) in MDCK-MDR cells (Homo sapiens, UniProt P08183). The series is described as follows: MDCK-MDR bi-directional permeability assay. The settings on record: 5 μM test compound; for Papp (A-B) / Papp (B-A): pH 7.4.
Another series concerns brain acetyl-tubulin. The series can be described thus: Brain acetyl-tubulin ELISA after administration to mice. It counts as in vivo, mice (B6C3F1). The settings on record: for Brain acetyl-tubulin relative to vehicle: 16 hours after dosing. An outline of the steps: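 Young male B6C3F1 mice (2–3 months) get a single i.p. dose of test compound in DMSO (~40 μl, scaled to body weight), n=3–6 per group. Brain hemispheres are sonicated 1:5 w/v in RIPA with protease inhibitors and trichostatin A. Sandwich ELISA uses 12G10 α-tubulin capture and HRP-acetyl-tubulin detection at 450 nm. Inputs run from 60 to 2.2 ng/μl in duplicate and are fit to the vehicle input curve.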
For orientation: An ELISA detects its analyte on a solid surface through an enzyme-linked reagent.

The subject of series [3] is optic nerve (ON) acetyl-tubulin. The series can be described thus: Optic nerve acetyl-tubulin ELISA after administration to mice. The settings on record: 1, 3 and 10 mg/kg i.p., 16 hours after dosing. The series is classed as in vivo, mice (B6C3F1). An outline of the steps:
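Male B6C3F1 mice (2–3 months, n=3/treatment) get a single i.p. dose of test compound in DMSO, volume scaled to body weight. Optic nerves are taken 16 hours later and sonicated 1:5 w/v in RIPA with inhibitors. Acetyl-tubulin is measured by α-tubulin-capture/HRP-acetyl-tubulin ELISA at 450 nm, using duplicate serial inputs. Values are read off a vehicle-control input curve and normalized to vehicle mice.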

Series [4] deals with acetyl-tubulin in PC12 cells. The series is described as follows: Acetyl-tubulin levels in PC12 cells. It counts as cell-based. The settings on record: 24 hours treatment, increasing concentrations.
Series [5] deals with T1, Pgp (human MDR1) in MDCK-MDR cells. The series can be described thus: Inhibition of Pgp-mediated transport of digoxin in MDCK-MDR cells. The note with it: 10 μM digoxin + 5 μM test compound.
A further series concerns the target P-gp (human MDR1) (Homo sapiens, UniProt P08183). The series is described as follows: MDCK-MDR bi-directional permeability assay. The note with it: dog, MDCK-MDR1, pH 7.4.
Series [6] concerns Tg mice that express human tau. The settings on record: cited from earlier work.
[7] abbreviates: male, B6C3F1, mouse, brain, intraperitoneal, 3 mg/kg.
Where [8] appears, read: male, B6C3F1, mouse, brain, ip, 10 mg/kg.
Setting [9] is: male, B6C3F1, mouse, brain/plasma, ip.
Setting [10] is: male, B6C3F1, mouse, plasma, ip.

Molecules are shown by their SMILES.

Chain of P-gp (human MDR1) (P08183 whole entry): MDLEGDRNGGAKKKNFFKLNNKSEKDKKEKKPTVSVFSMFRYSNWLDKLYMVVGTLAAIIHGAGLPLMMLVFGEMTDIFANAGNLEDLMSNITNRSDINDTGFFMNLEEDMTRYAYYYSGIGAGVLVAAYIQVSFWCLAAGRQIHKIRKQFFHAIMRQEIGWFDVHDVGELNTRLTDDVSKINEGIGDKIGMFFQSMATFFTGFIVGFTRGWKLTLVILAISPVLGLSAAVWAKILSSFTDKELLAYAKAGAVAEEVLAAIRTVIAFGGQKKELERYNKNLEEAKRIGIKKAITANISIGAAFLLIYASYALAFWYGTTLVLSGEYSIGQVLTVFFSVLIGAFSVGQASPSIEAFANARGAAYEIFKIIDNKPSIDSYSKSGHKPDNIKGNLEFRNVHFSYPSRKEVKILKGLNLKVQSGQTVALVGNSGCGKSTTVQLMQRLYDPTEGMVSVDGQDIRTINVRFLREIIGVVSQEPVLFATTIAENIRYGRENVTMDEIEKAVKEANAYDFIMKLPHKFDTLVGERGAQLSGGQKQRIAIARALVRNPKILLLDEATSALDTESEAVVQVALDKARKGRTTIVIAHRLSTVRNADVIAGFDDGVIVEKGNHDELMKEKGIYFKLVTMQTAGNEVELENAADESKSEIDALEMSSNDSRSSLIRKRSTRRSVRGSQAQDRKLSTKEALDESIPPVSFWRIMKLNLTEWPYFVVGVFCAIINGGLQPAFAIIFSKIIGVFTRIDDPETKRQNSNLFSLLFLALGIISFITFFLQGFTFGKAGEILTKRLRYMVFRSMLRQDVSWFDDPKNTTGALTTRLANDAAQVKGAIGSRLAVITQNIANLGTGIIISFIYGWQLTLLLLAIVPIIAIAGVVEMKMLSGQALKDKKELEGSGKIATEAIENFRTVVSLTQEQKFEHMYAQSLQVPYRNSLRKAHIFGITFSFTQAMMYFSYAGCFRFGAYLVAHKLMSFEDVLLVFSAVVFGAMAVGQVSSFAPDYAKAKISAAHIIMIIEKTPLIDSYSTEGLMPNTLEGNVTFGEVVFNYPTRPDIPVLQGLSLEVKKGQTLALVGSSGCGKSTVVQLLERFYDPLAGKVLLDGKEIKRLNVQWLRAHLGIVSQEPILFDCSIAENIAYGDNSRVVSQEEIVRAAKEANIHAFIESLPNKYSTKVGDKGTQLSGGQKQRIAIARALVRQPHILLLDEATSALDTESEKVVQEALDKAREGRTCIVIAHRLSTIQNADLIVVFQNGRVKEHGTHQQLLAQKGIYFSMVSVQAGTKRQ
T1 sequence (P08183 whole entry): as above

For the compound `C/C1=C/C[C@@H](/C(C)=C/c2csc(CO)n2)OC(=O)C[C@H](O)C(C)(C)C(=O)[C@H](C)[C@@H](O)[C@@H](C)CCC1` [CNDR-89, 12,13-desoxy-epothilone F], in series [1] (i.p. 5 mg/kg, 2 hours), the Brain drug level amounted to 24 ng/g, the Plasma drug level was 6.8 ng/mL and the “B/P (Brain-to-Plasma ratio)” value is reported as 3.5. Also, in series [1] (i.p. 10 mg/kg, 24 hours), the Brain drug level is listed as 13 ng/g and the Plasma drug level result is “BLD”. Besides, in series [2], the “Papp (A-B)” value is 2.3 10^−6 cm/s and the “Papp (B-A)” value is 63 10^−6 cm/s. Also, the “Brain acetyl-tubulin relative to vehicle” value with brain acetyl-tubulin (3 mg/kg i.p.) is listed as “increase of acetyl-tubulin relative to vehicle”. In addition, the “Brain acetyl-tubulin relative to vehicle” value in the series with brain acetyl-tubulin (10 mg/kg i.p.) is “no effect”. For the same compound, the “ON acetyl-tubulin relative to vehicle (in words)” value in series [3] is “only resulted in an increase of the stabilized MT biomarker at 10 mg/kg”.
As usually defined, the Kp is tissue or fluid exposure divided by exposure in the circulation. In general, Papp A→B refers to how fast a substance crosses the layer from the apical side. Higher therefore signals fast passage. Usually Papp B→A stands for how fast a substance crosses the layer from the basolateral side. The term efflux ratio denotes the permeability from basolateral to apical divided by that in the opposite direction, in the common usage. With `C/C1=C/C[C@@H](/C(C)=C/c2csc(C)n2)OC(=O)C[C@H](O)C(C)(C)C(=O)[C@H](C)[C@@H](O)[C@@H](C)CCC1` [CNDR-66, Epothilone D], in series [4], the “Amount of acetyl-tubulin in PC12 cells” value is reported as “significant concentration-dependent increase”. In addition, the “Inhibition of Pgp transport of digoxin (in words)” value in series [5] was “potent inhibitor of Pgp transport”. For the same compound, the “Brain elimination half-life compared with plasma” value in series [1] (full pharmacokinetic analysis, data not shown) is listed as “far exceeded that observed in the plasma”. The same compound displayed a concentration at 7 days in series [1] (setting [7]) of 8.3 ng/g. In series [1] (setting [7]), this compound showed a concentration at 10 days of 1.8 ng/g. In addition, the concentration at 2 h in series [1] (male, B6C3F1, mouse, brain, ip) was found to be 109 ng/g; in series [1] (setting [10]), 14 ng/mL. This compound also had a concentration at 24 h in series [1] (setting [8]) of 64 ng/g. The compound also had a Kp at 2 h in series [1] (setting [9]) of 7.6. Also, the Plasma drug level result in series [1] (i.p. 10 mg/kg, 24 hours) is listed as “BLD”. Moreover, the “Efflux Ratio (B-A)/(A-B)” value in series [2] was “near unity”. On P-gp (human MDR1), this compound gave a Papp A→B at 2 h, 5 µM of 30 ×10⁻⁶ cm/s. Also, the Papp B→A at 2 h, 5 µM at P-gp (human MDR1) amounted to 46.8 ×10⁻⁶ cm/s. The efflux ratio at 2 h, 5 µM at P-gp (human MDR1) came out at 1.6. Also, the Brain acetyl-tubulin levels entry is listed as “significant increase of brain acetyl-tubulin” in the series on brain acetyl-tubulin (single 1 mg/kg, 7 days after dosing); “increased acetyl-tubulin levels” in the series on brain acetyl-tubulin (single 3 mg/kg, 6 and 10 days after dosing); “increase of acetyl-tubulin” with brain acetyl-tubulin (single 3 mg/kg, 7 days after dosing); “statistically insignificant change” in the series with brain acetyl-tubulin (single 3 mg/kg, 14 days after dosing); “not further increased” in the series with brain acetyl-tubulin (single 6 mg/kg, 7 days after dosing, compared with 3 mg/kg). In addition, the “ON acetyl-tubulin relative to vehicle (in words)” value in series [3] is reported as “elevation of acetyl-tubulin at all doses”. The “Effect in Tg mice that express mutant human tau” value in series [6] was “improve CNS axonal integrity, MT density and cognitive performance”.
On to `C/C1=C/C[C@@H](/C(C)=C/c2csc(CO)n2)OC(=O)C[C@H](O)C(C)(C)C(=O)[C@H](C)[C@@H](O)[C@@H](C)/C=C/C1` [CNDR-88], for which, in series [1] (i.p. 5 mg/kg, 2 hours), the Brain drug level stood at 30 ng/g, the Plasma drug level came to 12 ng/mL and the “B/P (Brain-to-Plasma ratio)” value was determined as 2.6. In series [1] (i.p. 10 mg/kg, 24 hours), the Brain drug level is recorded as 45 ng/g, the Plasma drug level is 6.1 ng/mL and the “B/P (Brain-to-Plasma ratio)” value is listed as 7.3. In series [2], the “Papp (A-B)” value was 0.8 10^−6 cm/s and the “Papp (B-A)” value is listed as 58.6 10^−6 cm/s. Also, the “ON acetyl-tubulin relative to vehicle (in words)” value in series [3] is recorded as “neither CNDR-86 nor CNDR-88 elicited a change at any dose”.
With `C/C(=C\c1csc(C)n1)[C@@H]1C[C@@H]2O[C@]2(C)CCC[C@H](C)[C@H](O)[C@@H](C)C(=O)C(C)(C)[C@@H](O)CC(=O)N1` [CNDR-90, ixabepilone, reference compound], the concentration at 2 h in series [1] (male, B6C3F1, mouse, brain, ip) was determined as 142 ng/g; in series [1] (setting [10]) it was 319 ng/mL. Further, the concentration at 24 h turned out to be 107 ng/g in series [1] (setting [8]) and 41 ng/mL in series [1] (male, B6C3F1, mouse, plasma, ip, 10 mg/kg). In series [1] (setting [9]), the Kp at 2 h was found to be 0.4. Moreover, the Kp at 24 h in series [1] (male, B6C3F1, mouse, brain/plasma, ip, 10 mg/kg) was 2.6.
Consider `CC(=O)O[C@H]1C(=O)[C@@]2(C)[C@H]([C@H](OC(=O)c3ccccc3)[C@]3(O)C[C@H](OC(=O)[C@H](O)[C@@H](NC(=O)c4ccccc4)c4ccccc4)C(C)=C1C3(C)C)[C@]1(OC(C)=O)CO[C@@H]1C[C@@H]2O` [Paclitaxel, reference compound], for which the concentration at 2 h in series [1] (male, B6C3F1, mouse, brain, ip) worked out at 85 ng/g; in series [1] (setting [10]), 1290 ng/mL. In addition, in series [1] (i.p. 5 mg/kg, 2 hours), the “B/P (Brain-to-Plasma ratio)” value amounted to 0.07. Also, the “Effect in Tg mice that over-express human tau” value in series [6] (drug absorption at peripheral neuromuscular junctions) is “increased MT density and marked improvement in motor function”.
